Source: PubChem BioAssay
CFTR F508del cor = correctors of CFTR F508del function in bronchial epithelial cells; CFBE cells, YFP halide quenching; stimulated with forskolin plus potentiator P3; % fluorescence drop versus neutral controls; activity (quench increase), % at 7.58 µM; actives 0.36% (n = 350,000);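 active = mean added fluorescence quench of at least 8% versus neutral control, with both replicates also reaching 8%; inconclusive = only one of the mean or replicate conditions met; inactive = mean below 8% and not both replicates reaching 8%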;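 also: cells transiently co-express mutant CFTR-F508del with the halide-sensitive YFP; corrector assay measuring rescue of mutant channel to the surface after 24 h compound exposure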
FN deposit inh = fibronectin deposition inhibition | inhibition, % at 12.6 µM | AH1F fibroblasts, Alexa488-fibronectin deposition fluorescence, overnight | AID 743247 | actives 0.086% (n = 350,000);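 active = mean inhibition across replicates of 30% or more, regardless of how many single replicates reach that level; inconclusive = mean under 30% yet at least half of replicates reach 30%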;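 also: positive control wells lacked labelled fibronectin entirely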
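Schedule: 1 h cell adhesion before compound, then overnight fibronectin incubation; test system: AH1F fibroblast monolayer depositing Alexa488-labelled fibronectin into matrix; quantity: 10000 AH1F cells per well; probe or stimulus: fluorescent fibronectin at 24 nM final; signal: fluorescence, ex 485 nm, em 525 nm; evaluation: percent inhibition as loss of matrix-bound fibronectin fluorescence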
Env fusion inh = HIV envelope-mediated fusion inhibition; inhibition, % at 12.3 µM; actives 1.1% (n = 360,000); HeLa-JRFL Env/CEM21 cell fusion, luciferase;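 active = mean replicate inhibition score of at least 50 and every replicate individually at or above 50; inconclusive = only one of the two criteria met; inactive = mean below 50 and not all replicates reaching 50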;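 also: 0% = plate neutral controls and 100% = maraviroc near 300 nM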
PGC1a acetyl inh = PGC1a acetylation modulation, inhibitor mode; U2OS PGC1a acetylation, AlphaScreen anti-acetyl-lysine; with virally co-expressed GCN5 acetyltransferase; inhibition, % at 15.6 µM; actives 0.17% (n = 350,000);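 active = every replicate shows inhibition of at least 40%; inconclusive = mean inhibition at least 40% but some replicate below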;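 also: 0% = neutral control wells and 100% = positive control wells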
PAX8 inh HTS = inhibitors of PAX8 transcriptional activity in RMG-I cells; actives 1.2% (n = 360,000); RMG-I TPO-luciferase reporter, SteadyGlo, 24 h; inhibition, % at 12.6 µM; AID 652154;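 active = mean replicate inhibition at least 60% with every replicate also reaching 60%; inconclusive = only one of the two criteria is met; inactive = mean below 60% and not all replicates reaching 60%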;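 also: luciferase light reporting Pax8 driven TPO promoter activity; plate controls were median of neutral control wells for no effect and mitoxantrone controls for full effect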
EWS-Fli inh = blocks EWS/Fli oncoprotein-driven transcription | A673 NR0B1-luciferase reporter, viability-normalised | inhibition, % at 12.6 µM | actives 0.67% (n = 350,000) | AID 651661;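 active = mean inhibition of at least 50% after viability correction, with every replicate also passing that limit; inconclusive = mean reaches 50% but only one of two replicates passes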;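 also: firefly luciferase signal divided by Alamar Blue viability fluorescence both relative to DMSO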
The depositor's hits bear a star; u = inconclusive; x = not tested or not shown; [ ] = remark or other dose. The list is not random: actives were taken first. Their share in the collection is about 2.3%.

SMILES	CFTR F508del cor	FN deposit inh	Env fusion inh	PGC1a acetyl inh	PAX8 inh HTS	EWS-Fli inh
Cc1csc(NC(=O)c2c(-c3c(Cl)cccc3Cl)noc2C)n1	x	x	x	10	x	x
CC(C)(C)NC(=O)C(c1ccncc1)N(C(=O)C1CSC(=O)C1)c1ccccc1 (stereo unspecified)	-1	-12	4	x	12	1
C[C@@H]1CN([C@@H](C)CO)C(=O)c2cc(C3=CCCCC3)cnc2O[C@@H]1CN(C)C(=O)Nc1ccccc1	2	0	6[16.7 µM]	-1	x	-8
N#Cc1ccc(NC(=O)Nc2ccc(Oc3ccc(NC(=O)Nc4ccc(C#N)cc4)cc3)cc2)cc1	-4	-11	64*	-30	73*	19
Cc1ccc(Nc2nc(CSc3nnc(-c4ccncc4)n3C)cs2)cc1	x	0	-6	-1	-78	x
O=C(C1=C[C@@H](c2ccc(Br)cc2)C[C@@H](OCc2ccc(CO)cc2)O1)N1CCCC1	-1	x	2[16.7 µM]	4	x	-21
C[C@@H]1CCCCO[C@@H](CN(C)C(=O)Nc2ccc(F)cc2)[C@H](C)CN([C@@H](C)CO)C(=O)c2cc(NC(=O)c3ccncc3)ccc2O1	3	-5	-8[16.7 µM]	5	18	-6
CCOc1ccc(NC(=O)c2ccccn2)cc1	-1	-4	12	x	65*	78*
O=C(Nc1ccc([N+](=O)[O-])cc1)Nc1ccc(Cl)cc1F	0	-1	66*	-14	2	-7
CCCCNc1cccc2c1S(=O)(=O)N(CCCC)CC(COCc1ccccc1)O2 (stereo unspecified)	-1	0	61*	-15	5	6
CCCNC(=O)N1CC2(CN(Cc3ccccn3)C2)c2c(n(C)c3cc(OC)ccc23)[C@H]1CO	2	x	x	-2	x	1
C=C(NC(=O)C(=C)NC(=O)c1csc(C2=NC3c4csc(n4)C4NC(=O)c5csc(n5)C(C(C)(O)C(C)O)NC(=O)C5CSC(=N5)/C(=C/C)NC(=O)C(C(C)O)NC(=O)c5csc(n5)C3(CC2)NC(=O)C(C)NC(=O)C(=C)NC(=O)C(=C)NC(=O)C(C(C)C)NC2C=Cc3c(C(C)O)cc(nc3C2O)C(=O)OC4C)n1)C(N)=O (stereo unspecified)	-3	-4	4	x	46	74*
FC(F)(F)c1cccc(CC2CN(Cc3ccccc3)Cc3ccccc3N2c2cc(Cl)cc(Cl)c2)c1 (stereo unspecified)	-1	-17	-55	9	42	76*
COc1ccc(C2C(C(N)=O)=C(C)Nc3nc(-c4cccc(Cl)c4)nn32)cc1OC (stereo unspecified)	x	28	58*	-4	x	x
COc1ccc(C(C)=O)cc1CC1(C)C(=O)Nc2ccc(-c3ccccc3OC)cc21 (stereo unspecified)	-1	-2	70*	x	-8	-3
Cc1cc(C)nc(Sc2ccc([N+](=O)[O-])cc2[N+](=O)[O-])n1	x	1	-1	x	94*	x
CCOc1cc(/C=C2\CN(CC)C/C(=C\c3ccc(O)c(OCC)c3)C2=O)ccc1O	-5	1	67*	24	13	61*
O=C1CN(S(=O)(=O)c2cc(Br)ccc2Br)CCN1	2	-5	-5	-5	-8	-4
C[C@@H]1CN([C@@H](C)CO)C(=O)c2c(c3ccccc3n2C)-c2ccccc2CO[C@H]1CN(C)Cc1ccccc1	x	-2	x	x	x	x
O=C1[C@H]2[C@@H](c3ccc(F)cc3)N3C(=O)N(c4cccc(F)c4)C(=O)[C@@]3(Cc3ccccc3)[C@H]2C(=O)N1C1CCCCC1	-3	-4	95*	7	6	3
O=C(NCc1ccco1)C1Cc2c(-c3cccc(F)c3)ccnc2O1 (stereo unspecified)	5	13	-170	-40	31	54*
CO[C@@H]1CN(C)C(=O)c2cc(NC(C)=O)ccc2OC[C@@H](C)N(C(=O)c2cnccn2)C[C@@H]1C	2	4	37[16.7 µM]	0	18	-4
CCOCCCNC(=O)C1CCCN(S(=O)(=O)CC)C1 (stereo unspecified)	x	x	x	-7	x	x
COc1ccc(C(=O)c2ccc(N(C)C)cc2)c(OC)c1	11*	x	x	-48	x	30
CCC(=O)N1CC2(CCN(Cc3ccc(Cl)cc3)CC2)c2c([nH]c3cc(OC)ccc23)[C@@H]1CO	0	x	x	-1	x	-16
SMILES	CFTR F508del cor	FN deposit inh	Env fusion inh	PGC1a acetyl inh	PAX8 inh HTS	EWS-Fli inh
O=C(Cc1ccccc1)N[C@H]1C=C[C@@H](CC(=O)N2CCCCC2)O[C@@H]1CO	-2	0	-4[16.7 µM]	-5	-3	7
CCS(=O)(=O)NCC[C@H]1CC[C@H](NC(=O)C2CCCCC2)[C@@H](CO)O1	-1	x	x	2	x	x
O=C(NCC(c1cccs1)N1CCOCC1)c1cc(F)cc(F)c1 (stereo unspecified)	2	-1	26	x	13	53*
C/C=C/c1cnc2c(c1)C(=O)N([C@H](C)CO)C[C@H](C)[C@H](CN(C)C(=O)Nc1c(C)noc1C)O2	-1	x	-6[16.7 µM]	-13	x	2
CCCCCCCCN1C(=O)[C@H](CC(=O)NCCCC)C[C@@]2(C(=O)OCC)CCCC=C12	-2	16	97*	x	16	15
COCC(=O)Nc1ccc2c(c1)C(=O)N(C)C[C@H](OC)[C@H](C)CN(C(=O)C1CCCC1)[C@H](C)CO2	0	11	x	3	x	-18
O=[N+]([O-])c1ccc2c(c1)CCO[C@@]21O[C@H](CCO)C[C@H](O)[C@H]1O	2	6	-84	x	-2	-3
CC1(C)Cc2c(sc(NC(=O)c3ccc(S(=O)(=O)N4CCCCCC4)cc3)c2C#N)C(C)(C)N1	0	2	63*	-3	7	0
COc1ccc(S(=O)(=O)N(C)C[C@H]2Oc3ccc(NC(=O)Nc4ccc(C(F)(F)F)cc4)cc3CC(=O)N([C@@H](C)CO)C[C@H]2C)cc1	-1	x	-8[16.7 µM]	13	18	-19
COc1ccc(C#Cc2ccc3c(c2)[C@]2(C(=O)N3)[C@H](c3ccc(OCCO)cc3)N3[C@H](c4ccccc4)[C@H](c4ccccc4)OC(=O)[C@H]3[C@@H]2C(=O)NC[C@H](O)c2ccccc2)cc1	-3	x	-10[16.7 µM]	2	1	-1
